The test system of assay [1] is K562. The assay can be described thus: Cell cycle arrest in human K562 cells assessed as accumulation at sub-G1 phase at IC50 after 72 hrs by propidium iodide staining based flow cytometry (reference value: 1.84%). It is filed as functional.
For assay [2], the system named is A549. The assay can be described thus: Cytotoxicity against human A549 cells assessed as inhibition of cell growth after 72 hrs by MTT assay. It is filed as functional, cell-based. The conditions noted are these: A549, 72 h.
Another assay concerns MCF7. The assay can be described thus: Cytotoxicity against human MCF7 cells assessed as inhibition of cell growth after 72 hrs by MTT assay. The format is functional, cell-based. The settings on record: MCF7, 72 h. The gist of the method:
(§1)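 Exponentially growing cells were exposed 72 h to compounds diluted from a 10 mM DMSO stock into serum-free medium. Growth was read by colorimetric MTT. Leukaemia/lymphoma lines (K562, HL-60, Jurkat, Raji) were grown in RPMI 1640; MCF-7, MDA-MB 231, HeLa, A549 and normal MRC-5 fibroblasts in DMEM; 37 °C, 5% CO2.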

For the next assay, the system named is Jurkat. As to the kind of experiment: Cytotoxicity against human Jurkat cells assessed as inhibition of cell growth after 72 hrs by MTT assay. It is filed as functional, cell-based. The gist of the method: as §1
For orientation: Formazan colour is commonly taken as a measure of viable cells.

Assay [3] relates to K562. As to the kind of experiment: Cell cycle arrest in human K562 cells assessed as accumulation at G2/M phase at IC50 after 72 hrs by propidium iodide staining based flow cytometry (reference value: 24.13%). The format is functional. (In general: In flow cytometry, cells or beads pass a laser one at a time.)
Assay [4] has as its system K562. As to the kind of experiment: Cell cycle arrest in human K562 cells assessed as accumulation at S phase at IC50 after 72 hrs by propidium iodide staining based flow cytometry (reference value: 26.52%). It is filed as functional.
For assay [5], the system named is K562. As to the kind of experiment: Up regulation of cleaved PARP expression in human K562 cells at IC50 measured after 72 hrs by Western blot analysis. It is filed as functional, cell-based. For orientation: A western blot detects proteins with antibodies after separation by electrophoresis.
Assay [6] relates to K562. As to the kind of experiment: Down regulation of Bcl-2 expression in human K562 cells at IC50 measured after 72 hrs by Western blot analysis. It is filed as functional, cell-based.
Assay [7] has as its system K562. The assay can be described thus: Down regulation of Bax expression in human K562 cells at IC50 measured after 72 hrs by Western blot analysis. The format is functional, cell-based.
Assay [8] relates to K562. The assay can be described thus: Induction of apoptosis in human K562 cells assessed as necrotic cells at IC50 after 72 hrs by Annexin V-FITC/propidium iodide staining based flow cytometry relative to control. The format is functional. The gist of the method: (§2)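 K562 cells seeded at 5 × 10⁵ per well, treated 72 h at each compound's IC₅₀ level. Viability was checked by trypan blue exclusion. Viable cells were double-stained with Annexin V-FITC and propidium iodide and analysed by flow cytometry. Results are given as specific apoptosis or specific necrosis (%) relative to untreated cells.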

The test system of assay [9] is MDA-MB-231. As to the kind of experiment: Cytotoxicity against human MDA-MB-231 cells assessed as inhibition of cell growth after 72 hrs by MTT assay. The format is functional, cell-based. The settings on record: MDA-MB-231, 72 h.
For assay [10], the system named is K562. As to the kind of experiment: Induction of apoptosis in human K562 cells assessed as apoptotic cells at IC50 after 72 hrs by Annexin V-FITC/propidium iodide staining based flow cytometry relative to control. The format is functional. A digest of the protocol:
as §2

The next assay deals with MRC5. As to the kind of experiment: Cytotoxicity against human MRC5 cells assessed as inhibition of cell growth after 72 hrs by MTT assay. The settings on record: MRC5, 72 h. The format is cell-based.
The test system of assay [11] is MDA-MB-231. The assay can be described thus: Potency index, ratio of doxorubicin IC50 to test compound IC50 for human MDA-MB-231 cells. The format is functional.
The test system of the next assay is Raji. As to the kind of experiment: Cytotoxicity against human Raji cells assessed as inhibition of cell growth after 72 hrs by MTT assay. It is filed as functional, cell-based.
The test system of assay [12] is A549. As to the kind of experiment: Potency index, ratio of doxorubicin IC50 to test compound IC50 for human A549 cells. The format is functional.
In a further assay the test system is HeLa. As to the kind of experiment: Cytotoxicity against human HeLa cells assessed as inhibition of cell growth after 72 hrs by MTT assay. It is filed as functional, cell-based.
Assay [13] deals with K562. As to the kind of experiment: Cell cycle arrest in human K562 cells assessed as accumulation at G0/G1 phase at IC50 after 72 hrs by propidium iodide staining based flow cytometry (reference value: 47.51%). It is filed as functional.
The next assay concerns HL-60. As to the kind of experiment: Cytotoxicity against human HL60 cells assessed as inhibition of cell growth after 72 hrs by MTT assay. It is filed as functional, cell-based. The conditions noted are these: HL-60, 72 h. A digest of the protocol: as §1
The test system of assay [14] is K562. The assay can be described thus: Cytotoxicity against human K562 cells assessed as inhibition of cell growth after 72 hrs by MTT assay. It is filed as functional, cell-based. The settings on record: K562, 72 h.

This note sets out measurements from ChEMBL document CHEMBL4368873, “Novel O-methyl goniofufurone and 7-epi-goniofufurone derivatives: synthesis, in vitro cytotoxicity and SAR analysis” (Medchemcomm, 2018).

The source made the active and inactive calls. No cut-off for these calls is given here.

In general, IC50 refers to the concentration that inhibits the measured activity by half. Consider `CO[C@H](c1ccccc1)[C@H]1O[C@@H]2CC(=O)O[C@@H]2[C@H]1O`, for which the Activity with K562 [1] is 2.4%; with K562 [3], 24.89%; with K562 [4] it was 20.61%; in the assay with K562 [8], -0.5%; in the assay with K562 [10] it was -0.27%; with K562 [13], 52.09%. For the same molecule, the IC50 in the assay on A549 [2] was 2.64 µM; with MCF7 it was more than 100 µM; in the assay with Jurkat, 15.6 µM; in the assay with MDA-MB-231 [9], 0.064 µM; with MRC5 it was more than 100 µM; in the assay on Raji it was 15.6 µM. The IC50 in the assay with HeLa amounted to 5.64 µM; in the assay on HL-60, 2.96 µM; in the assay with K562 [14], 7.95 µM. Besides, the outcome in the assay on K562 [5], in the assay on K562 [6] and in the assay on K562 [7] was Active. Further, the entries for the “Ratio IC50” value in the assay on MDA-MB-231 [11] and with A549 [12] were 1.5 and 2, respectively.
